Publication PMC6210075 (ACS Omega, 2018)
Converted amounts (≈) assume the structure as drawn.

Tests used:
rat sEH = molecular target: T1, rat sEH (Rattus norvegicus, UniProt P80299); assay: sEH fluorescent inhibition assay, recombinant rat sEH; format: biochemical
T1 sequence (P80299 1-554): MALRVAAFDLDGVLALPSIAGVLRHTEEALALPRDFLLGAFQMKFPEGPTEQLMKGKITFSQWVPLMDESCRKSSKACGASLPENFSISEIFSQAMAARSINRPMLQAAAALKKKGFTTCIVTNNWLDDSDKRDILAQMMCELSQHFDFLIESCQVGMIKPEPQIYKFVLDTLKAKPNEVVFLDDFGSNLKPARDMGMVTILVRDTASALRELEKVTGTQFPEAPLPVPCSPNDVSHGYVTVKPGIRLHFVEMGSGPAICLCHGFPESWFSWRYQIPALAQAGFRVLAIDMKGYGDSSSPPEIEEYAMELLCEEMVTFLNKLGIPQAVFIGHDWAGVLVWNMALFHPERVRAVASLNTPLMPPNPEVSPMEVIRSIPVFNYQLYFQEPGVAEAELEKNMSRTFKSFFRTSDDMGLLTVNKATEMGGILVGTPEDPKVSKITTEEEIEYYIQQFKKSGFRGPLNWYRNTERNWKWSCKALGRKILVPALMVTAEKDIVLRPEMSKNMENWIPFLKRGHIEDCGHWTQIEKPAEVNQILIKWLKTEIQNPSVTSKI

Water solubility = format: physicochemical; conditions: DI water, 37 °C, thermodynamic from solid
In short: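 2–5 mg of solid was shaken in water for 2 days at 37 °C. The solution was filtered through PTFE, diluted twofold in MeOH containing 15 nM B-12, and quantified by LC/MS/MS.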

[1] = Cassette dosing pharmacokinetics in rats; format: in vivo; conditions: male, Sprague-Dawley, rat, whole blood, po, 1 mg/kg
In short: (§1)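 Test compounds were given as a cassette cocktail at 1 mg/kg each, p.o. in PEG300, to groups of 4 rats or 4 mice. Blood was taken by tail vein at set intervals and group averages were used.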

[2] = Cassette dosing pharmacokinetics in mice; format: in vivo; conditions: male, Swiss Webster, mouse, whole blood, po, 1 mg/kg
In short: as §1

mouse FAAH = molecular target: T2, mouse FAAH (Mus musculus, UniProt O08914); assay: FAAH fluorescent inhibition assay, mouse crude tissue homogenate; format: biochemical; conditions: FAAH IC50 (5 min pre-incubation)
T2 sequence (O08914 1-579): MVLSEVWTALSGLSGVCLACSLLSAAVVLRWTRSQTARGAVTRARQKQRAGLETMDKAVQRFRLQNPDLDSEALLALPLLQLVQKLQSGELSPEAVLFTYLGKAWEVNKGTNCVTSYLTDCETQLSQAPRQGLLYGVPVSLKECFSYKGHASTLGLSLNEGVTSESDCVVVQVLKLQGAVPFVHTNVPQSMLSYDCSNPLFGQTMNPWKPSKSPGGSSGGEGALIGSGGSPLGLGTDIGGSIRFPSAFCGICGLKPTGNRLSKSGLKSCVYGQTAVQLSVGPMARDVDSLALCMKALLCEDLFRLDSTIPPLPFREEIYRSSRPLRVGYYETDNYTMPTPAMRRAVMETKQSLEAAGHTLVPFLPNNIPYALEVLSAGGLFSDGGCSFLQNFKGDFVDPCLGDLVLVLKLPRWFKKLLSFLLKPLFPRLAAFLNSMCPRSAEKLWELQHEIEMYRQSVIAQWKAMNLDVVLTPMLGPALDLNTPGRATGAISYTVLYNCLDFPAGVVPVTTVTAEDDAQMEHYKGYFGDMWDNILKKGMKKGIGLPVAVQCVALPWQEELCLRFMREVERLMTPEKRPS

sEH = molecular target: T3, sEH (Mus musculus, UniProt P34914); assay: In vivo target engagement: residual sEH activity; conditions: mice, 1 mg/kg i.p. in DMSO, 4 h after dosing
T3 sequence (P34914 1-554): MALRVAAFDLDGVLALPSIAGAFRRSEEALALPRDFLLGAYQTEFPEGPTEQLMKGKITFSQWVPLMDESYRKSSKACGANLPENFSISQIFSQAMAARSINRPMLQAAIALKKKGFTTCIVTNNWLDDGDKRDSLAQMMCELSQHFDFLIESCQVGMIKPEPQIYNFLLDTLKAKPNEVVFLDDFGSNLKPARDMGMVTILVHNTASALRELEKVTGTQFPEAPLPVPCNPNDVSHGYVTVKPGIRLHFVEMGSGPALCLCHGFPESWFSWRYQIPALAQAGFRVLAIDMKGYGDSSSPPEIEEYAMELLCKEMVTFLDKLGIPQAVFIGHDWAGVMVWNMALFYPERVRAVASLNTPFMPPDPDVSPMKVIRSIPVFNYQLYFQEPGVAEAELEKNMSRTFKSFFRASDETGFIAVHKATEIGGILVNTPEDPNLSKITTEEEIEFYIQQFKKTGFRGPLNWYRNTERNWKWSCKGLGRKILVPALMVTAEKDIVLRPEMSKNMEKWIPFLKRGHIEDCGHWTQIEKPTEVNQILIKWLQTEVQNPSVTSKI

IC50 (rat sEH) [nM] | solubility at 2 days (Water solubility) [nM] | AUC [1] [µM·h] | Cmax [1] [nM] | AUC [2] [µM·h] | Cmax [2] [nM] | IC50 (mouse FAAH) [nM] | SMILES | residual brain sEH activity, % of control (sEH) [%]
240 | 2.8 (≈ 1.52 ng/mL) | 0.6 | 58 | 0.41 | 37 | > 10000 | O=C(Nc1ccc(C(F)(F)F)cc1F)N1CCC(Cc2cccc(Oc3ccc(C(F)(F)F)cn3)c2)CC1 [compound 18] | 
 |  |  |  |  |  |  | O=C(Nc1cccnc1)N1CCC(Cc2cccc(Oc3ccc(C(F)(F)F)cn3)c2)CC1 [PF-3845, reference compound] | 63 ± 14
